Active and inactive are the calls of the source. The calls are words filed in the database; no cut-off is given here.
Columns and labels:
[1] = biological target: Aldo-keto reductase family 1 member B1 (Rattus norvegicus, UniProt P07943); experiment: Inhibition of Wistar rat lenses ALR2 using D,L-glyceraldehyde as substrate preincubated for 10 mins before substrate addition measured after 4 mins by spectrophotometry
[2] = organism: Rattus norvegicus; experiment: Selectivity ratio for Wistar rat lenses ALR2 over Wistar rat kidney ALR1; assay type: tissue-based; conditions: Lens of camera-type eye
[3] = system: Brain; experiment: Antioxidant activity in rat brain assessed as inhibition of lipid peroxidation by TBARS assay; assay type: functional, tissue-based
Procedure, shortened: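 Fresh rat brain homogenized in ice-cold saline, centrifuged; lipoperoxidation driven by Fe(III)/ascorbic acid, compounds at 100 μM; malondialdehyde measured as TBARS (trichloroacetic acid, then thiobarbituric acid, red color at 532 nm); protein by Coomassie method.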

[4] = Antioxidant activity assessed as DPPH scavenging activity at 100 uM after 30 mins by UV spectrophotometry; assay type: physicochemical; conditions: 0.5 h
[5] = Antioxidant activity assessed as DPPH scavenging activity after 30 mins by UV spectrophotometry; assay type: physicochemical
[6] = Antioxidant activity assessed as DPPH scavenging activity at 10 uM after 30 mins by UV spectrophotometry; assay type: physicochemical; conditions: 0.5 h
[7] = Antioxidant activity assessed as DPPH scavenging activity at 50 uM after 30 mins by UV spectrophotometry; assay type: physicochemical; conditions: 0.5 h

SMILES	IC50 [1]	Selectivity ratio [2]	also measured
O=C(O)Cn1c(=O)c(-c2ccc(O)cc2O)nc2ccc(Cl)cc21	69 nM		
O=C(O)Cn1c(=O)c(-c2ccc(O)cc2O)nc2ccc(Br)cc21	91 nM		
O=C(O)Cn1c(=O)c(-c2ccc(F)cc2)nc2ccc(F)cc21	874 nM		
COc1ccc(/C=C/c2nc3ccccc3n(CC(=O)O)c2=O)cc1	4180 nM		
O=C(O)Cn1c(=O)c(-c2ccc(O)cc2O)nc2cc(Cl)ccc21	95 nM		
O=C(O)Cn1c(=O)c(Sc2ccc(Cl)cc2)nc2ccccc21	273 nM	1.9	
O=C(O)Cn1c(=O)c(-c2ccc(F)cc2)nc2ccc(-c3ccc(F)cc3)cc21	2130 nM		
O=C(O)Cn1c(=O)c(/C=C/c2ccc(O)cc2)nc2ccc(F)cc21	153 nM		inhibition [3]: Active; Activity [4]: 67.2%
O=C(O)Cn1c(=O)c(Sc2ccc(Br)cc2)nc2ccccc21	296 nM	6.9	
O=C(O)Cn1c(=O)c(-c2ccc(F)cc2)nc2ccc(Cl)cc21	1520 nM		
O=C(O)Cn1c(=O)c(-c2c[nH]c3ccccc23)nc2ccccc21	639 nM		
O=C(O)Cn1c(=O)c(Sc2ccc(Cl)cc2)nc2ccc(Br)cc21	395 nM	8.3	
O=C(O)Cn1c(=O)c(Sc2ccc(Br)cc2)nc2cc(Br)ccc21	319 nM	10.2	
O=C(O)Cn1c(=O)c(Sc2ccc(Br)cc2)nc2ccc(Cl)cc21	326 nM	6.1	
O=C(O)Cn1c(=O)c(-c2ccccc2)nc2ccccc21	5980 nM		
O=C(O)Cn1c(=O)c(Sc2ccccc2)nc2ccccc21	421 nM	2.7	
O=C(O)Cn1c(=O)c(Cc2ccccc2)nc2ccccc21	1110 nM		
O=C(O)Cn1c(=O)c(-c2ccc(O)cc2O)nc2ccc(F)cc21	32 nM		

SMILES	IC50 [1]	Selectivity ratio [2]	also measured
O=C(O)Cn1c(=O)c(Sc2ccc(Br)cc2)nc2ccc(Br)cc21	467 nM	3.7	
O=C(O)Cn1c(=O)c(-c2cc3ccccc3s2)nc2ccc(Cl)cc21	238 nM		
O=C(O)Cn1c(=O)c(Sc2ccc(Br)cc2)nc2ccc(F)cc21	191 nM	1.9	
O=C(O)Cn1c(=O)c(-c2ccc(O)cc2O)nc2cc(F)ccc21	63 nM		
O=C(O)Cn1c(=O)c(Sc2ccc(Cl)cc2)nc2ccc(F)cc21	56 nM	3.1	
O=C(O)Cn1c(=O)c(-c2ccc(O)cc2O)nc2cc(Br)ccc21	139 nM		
O=C(O)Cn1c(=O)c(CCc2ccc(O)cc2)nc2ccccc21	798 nM		Activity [4]: 16.2%
O=C(O)Cn1c(=O)c(/C=C/c2ccc(O)cc2)nc2ccccc21	182 nM		IC50 [5]: 51500 nM; inhibition [3]: Active; Activity [4]: 71.8%
O=C(O)Cn1c(=O)c(Sc2ccc(Cl)cc2)nc2ccc(Cl)cc21	158 nM	5.1	
COc1cc(/C=C/c2nc3ccccc3n(CC(=O)O)c2=O)ccc1O	419 nM		IC50 [5]: 24100 nM; inhibition [3]: Active; Activity [6]: 39.6%; Activity [7]: 68.8%; Activity [4]: 95.4%
O=C(O)Cn1c(=O)c(-c2ccc(O)cc2O)nc2ccccc21	397 nM		
O=C(O)Cn1c(=O)c(-c2c[nH]c3ccccc23)nc2ccc(Br)cc21	368 nM		
O=C(O)Cn1c(=O)c(-c2ccc(O)cc2)nc2ccccc21	2590 nM		
O=C(O)Cn1c(=O)c(Oc2ccccc2)nc2ccccc21	468 nM	12.5	
O=C(O)Cn1c(=O)c(-c2ccc(O)cc2O)nc2ccc(Cc3ccc(F)cc3)cc21	3340 nM		
O=C(O)Cn1c(=O)c(CCc2ccc(O)cc2)nc2ccc(F)cc21	652 nM		Activity [4]: 14.7%
O=C(O)Cn1c(=O)c(-c2ccc(F)cc2)nc2ccccc21	3380 nM		
